According to ChEMBL document CHEMBL1149771, “Antimicrobial studies of 2,4-dichloro-5-fluorophenyl containing oxadiazoles” (2008):
≈ marks a conversion by molar mass, not a printed value.

Columns and labels:
Format in all cases: functional
Escherichia coli [1] = assay: Antibacterial activity against Escherichia coli ATCC 25922 at 37 degC after 24 hrs by disc diffusion method
How it was run: (§1)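 Disc diffusion on nutrient agar. Plates were spread with 1–2 × […] c.f.u./ml inoculum (0.5 McFarland). Sterile 6.25 mm filter-paper discs were soaked in a known concentration of compound and placed on the agar. Plates were inverted and incubated 24 h at 37 °C. Inhibition zones (mm) were read against solvent and growth controls, with ciprofloxacin as reference.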

[2] = system: Trichophyton mentagrophytes; assay: Antifungal activity against Trichophyton mentagrophytes at 37 degC after 3 to 4 days by agar dilution method; settings: in the assay text read “agar diffusion method” for “agar dilution method”
How it was run: (§2)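 Agar well diffusion for fungi, compounds in DMSO. Sabouraud agar was adjusted to pH 5.7 and lawned with a saline spore suspension (a loopful in 3 ml). Plates were dried 1 h at 37 °C, then wells were punched. Incubation was 3–4 days at 37 °C, with controls in triplicate. Inhibition zones were measured against controls, with griseofulvin as standard.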

Talaromyces marneffei [3] = assay: Antifungal activity against Penicillium marneffei at 37 degC after 3 to 4 days by agar […] method; how it was run: as §2
Talaromyces marneffei [4] = assay: Antifungal activity against Penicillium marneffei at 35 degC after 48 hrs by broth dilution method
How it was run: (§3)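 Fungal MIC by broth dilution. Two-fold serial dilutions of compound in nutrient broth were inoculated with about 1.6 × 10⁴–6 × 10⁴ c.f.u./ml. Incubation was 48 h at 35 °C. MIC was the lowest concentration arresting fungal growth.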

Staphylococcus aureus [5] = assay: Antibacterial activity against Staphylococcus aureus ATCC 25923 at 37 degC after 24 hrs by broth dilution method; settings: ATCC 25923, 24 h
How it was run: (§4)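 Broth dilution MIC. Nutrient broth held two-fold serial dilutions of compound and was inoculated with about 5 × 10⁵ c.f.u. of actively dividing bacteria. Cultures ran 24 h at 37 °C, with growth checked visually and spectrophotometrically. MIC was the lowest concentration arresting growth. Ciprofloxacin was the standard.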

Talaromyces marneffei [6] = assay: Antifungal activity against Penicillium marneffei at 35 degC after 48 hrs
How it was run: (§5)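 Fungicidal endpoint (MFC). 0.1 ml from each broth-dilution tube was spread on agar plates and c.f.u. counted after 48 h at 35 °C. MFC was the lowest concentration killing 99.9% of the inoculum.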

Escherichia coli [7] = assay: Antibacterial activity against Escherichia coli ATCC 25922 at 35 degC after 18 to 24 hrs
How it was run: (§6)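 Bactericidal endpoint (MBC) taken from the broth-dilution MIC tubes. 0.1 ml from each tube was spread on agar plates and c.f.u. counted after 18–24 h. MBC was the lowest concentration completely killing the bacteria.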

Candida albicans [8] = assay: Antifungal activity against Candida albicans at 37 degC after 3 to 4 days by agar dilution method; settings: for Activity: in the assay text read “agar diffusion method” for “agar dilution method”; how it was run: as §2
Klebsiella pneumoniae [9] = assay: Antibacterial activity against Klebsiella pneumoniae ATCC 25922 at 37 degC after 24 hrs by broth dilution method; settings: recultured, in the assay text read “Klebsiella pneumoniae (recultured)” for “Klebsiella pneumoniae ATCC 25922”; how it was run: as §4
Candida albicans [10] = assay: Antifungal activity against Candida albicans at 35 degC after 48 hrs; how it was run: as §5
Staphylococcus aureus [11] = assay: Antibacterial activity against Staphylococcus aureus ATCC 25923 at 35 degC after 18 to 24 hrs; how it was run: as §6
Klebsiella pneumoniae [12] = assay: Antibacterial activity against Klebsiella pneumoniae ATCC 25922 at 35 degC after 18 to 24 hrs; settings: recultured, in the assay text read “Klebsiella pneumoniae (recultured)” for “Klebsiella pneumoniae ATCC 25922”; how it was run: as §6
Pseudomonas aeruginosa [13] = assay: Antibacterial activity against Pseudomonas aeruginosa ATCC 27853 at 37 degC after 24 hrs by disc diffusion method; how it was run: as §1
Aspergillus fumigatus [14] = assay: Antifungal activity against Aspergillus fumigatus at 35 degC after 48 hrs by broth dilution method; how it was run: as §3
[15] = system: Trichophyton mentagrophytes; assay: Antifungal activity against Trichophyton mentagrophytes at 35 degC after 48 hrs by broth dilution method; how it was run: as §3
Pseudomonas aeruginosa [16] = assay: Antibacterial activity against Pseudomonas aeruginosa ATCC 27853 at 37 degC after 24 hrs by broth dilution method; settings: ATCC 27853, 24 h; how it was run: as §4
Pseudomonas aeruginosa [17] = assay: Antibacterial activity against Pseudomonas aeruginosa ATCC 27853 at 35 degC after 18 to 24 hrs; how it was run: as §6
Aspergillus fumigatus [18] = assay: Antifungal activity against Aspergillus fumigatus at 35 degC after 48 hrs; how it was run: as §5
Aspergillus fumigatus [19] = assay: Antifungal activity against Aspergillus fumigatus at 37 degC after 3 to 4 days by agar […] method; how it was run: as §2
[20] = system: Trichophyton mentagrophytes; assay: Antifungal activity against Trichophyton mentagrophytes at 35 degC after 48 hrs; how it was run: as §5
Staphylococcus aureus [21] = assay: Antibacterial activity against Staphylococcus aureus ATCC 25923 at 37 degC after 24 hrs by disc diffusion method; how it was run: as §1
Candida albicans [22] = assay: Antifungal activity against Candida albicans at 35 degC after 48 hrs by broth dilution method; how it was run: as §3
Klebsiella pneumoniae [23] = assay: Antibacterial activity against Klebsiella pneumoniae ATCC 25922 at 37 degC after 24 hrs by disc diffusion method; how it was run: as §1
Escherichia coli [24] = assay: Antibacterial activity against Escherichia coli ATCC 25922 at 37 degC after 24 hrs by broth dilution method; settings: ATCC 25922, 24 h; how it was run: as §4

Row | SMILES | inhibition zone (IZ) (Escherichia coli [1]) | inhibition zone (IZ) (Talaromyces marneffei [3]) | MIC (Talaromyces marneffei [4]) | MIC (Staphylococcus aureus [5]) | MFC (Talaromyces marneffei [6]) | MBC (Escherichia coli [7]) | MIC (Klebsiella pneumoniae [9]) | MFC (Candida albicans [10]) | MBC (Staphylococcus aureus [11]) | MBC (Klebsiella pneumoniae [12]) | inhibition zone (IZ) (Pseudomonas aeruginosa [13]) | MIC (Aspergillus fumigatus [14]) | MIC [15] | MIC (Pseudomonas aeruginosa [16]) | MBC (Pseudomonas aeruginosa [17]) | MFC (Aspergillus fumigatus [18]) | inhibition zone (IZ) (Aspergillus fumigatus [19]) | MFC [20] | MIC (Candida albicans [22]) | MIC (Escherichia coli [24]) | further results
1 | Cc1ccc(OCc2nnc(-c3cc(F)c(Cl)cc3Cl)o2)cc1 | 25 mm | 18 mm | 6.25 µg/mL (≈ 17.7 µM) | 6.25 µg/mL (≈ 17.7 µM) | 12.5 µg/mL (≈ 35.4 µM) | 6.25 µg/mL (≈ 17.7 µM) | 12.5 µg/mL (≈ 35.4 µM) | 6.25 µg/mL (≈ 17.7 µM) | 12.5 µg/mL (≈ 35.4 µM) | 25 µg/mL (≈ 70.8 µM) | 32 mm | 6.25 µg/mL (≈ 17.7 µM) | 6.25 µg/mL (≈ 17.7 µM) | 6.25 µg/mL (≈ 17.7 µM) | 12.5 µg/mL (≈ 35.4 µM) | 12.5 µg/mL (≈ 35.4 µM) | 26 mm | 6.25 µg/mL (≈ 17.7 µM) | 6.25 µg/mL (≈ 17.7 µM) | 6.25 µg/mL (≈ 17.7 µM) | inhibition zone (IZ) [2]: 24 mm; inhibition zone (IZ) (Candida albicans [8]): 27 mm; inhibition zone (IZ) (Staphylococcus aureus [21]): 22 mm; inhibition zone (IZ) (Klebsiella pneumoniae [23]): 18 mm
2 | Cc1cc(Cl)ccc1OCc1nnc(-c2cc(-c3cc(F)c(Cl)cc3Cl)nc3ccccc23)o1 |  |  | > 100 µg/mL | 6.25 µg/mL (≈ 12.1 µM) | > 100 µg/mL | > 100 µg/mL | > 100 µg/mL | > 100 µg/mL | 25 µg/mL (≈ 48.6 µM) | > 100 µg/mL | 12 mm | 12.5 µg/mL (≈ 24.3 µM) | 6.25 µg/mL (≈ 12.1 µM) | 12.5 µg/mL (≈ 24.3 µM) | 50 µg/mL (≈ 97.1 µM) | 50 µg/mL (≈ 97.1 µM) | 12 mm | 12.5 µg/mL (≈ 24.3 µM) | > 100 µg/mL | > 100 µg/mL | Activity (Escherichia coli [1]): >100 µg/mL; inhibition zone (IZ) [2]: 19 mm; Activity (Talaromyces marneffei [3]): >100 µg/mL; Activity (Candida albicans [8]): >100 µg/mL; inhibition zone (IZ) (Staphylococcus aureus [21]): 17 mm; Activity (Klebsiella pneumoniae [23]): >100 µg/mL
3 | Cc1cc(OCc2nnc(-c3cc(-c4cc(F)c(Cl)cc4Cl)nc4ccccc34)o2)ccc1Cl | 17 mm | 12 mm | 12.5 µg/mL (≈ 24.3 µM) | > 100 µg/mL | 50 µg/mL (≈ 97.1 µM) | 25 µg/mL (≈ 48.6 µM) | > 100 µg/mL | > 100 µg/mL | > 100 µg/mL | > 100 µg/mL | 26 mm | 12.5 µg/mL (≈ 24.3 µM) | > 100 µg/mL | 6.25 µg/mL (≈ 12.1 µM) | 25 µg/mL (≈ 48.6 µM) | 25 µg/mL (≈ 48.6 µM) | 15 mm | > 100 µg/mL | > 100 µg/mL | 12.5 µg/mL (≈ 24.3 µM) | Activity [2]: >100 µg/mL; Activity (Candida albicans [8]): >100 µg/mL; Activity (Staphylococcus aureus [21]): >100 µg/mL; Activity (Klebsiella pneumoniae [23]): >100 µg/mL
4 | Fc1cc(-c2cc(-c3nnc(COc4ccc(Cl)cc4)o3)c3ccccc3n2)c(Cl)cc1Cl | 25 mm | 20 mm | 6.25 µg/mL (≈ 12.5 µM) | 6.25 µg/mL (≈ 12.5 µM) | 12.5 µg/mL (≈ 25 µM) | 6.25 µg/mL (≈ 12.5 µM) | 12.5 µg/mL (≈ 25 µM) | 50 µg/mL (≈ 99.9 µM) | 12.5 µg/mL (≈ 25 µM) | 25 µg/mL (≈ 49.9 µM) | 32 mm | 6.25 µg/mL (≈ 12.5 µM) | 6.25 µg/mL (≈ 12.5 µM) | 6.25 µg/mL (≈ 12.5 µM) | 25 µg/mL (≈ 49.9 µM) | 25 µg/mL (≈ 49.9 µM) | 16 mm | 12.5 µg/mL (≈ 25 µM) | 12.5 µg/mL (≈ 25 µM) | 6.25 µg/mL (≈ 12.5 µM) | inhibition zone (IZ) [2]: 15 mm; inhibition zone (IZ) (Candida albicans [8]): 12 mm; inhibition zone (IZ) (Staphylococcus aureus [21]): 19 mm; inhibition zone (IZ) (Klebsiella pneumoniae [23]): 18 mm
5 | Fc1cc(-c2cc(-c3nnc(COc4ccc(Cl)cc4Cl)o3)c3ccccc3n2)c(Cl)cc1Cl | 26 mm | 19 mm | 6.25 µg/mL (≈ 11.7 µM) | 6.25 µg/mL (≈ 11.7 µM) | 6.25 µg/mL (≈ 11.7 µM) | 12.5 µg/mL (≈ 23.4 µM) | 12.5 µg/mL (≈ 23.4 µM) | 6.25 µg/mL (≈ 11.7 µM) | 6.25 µg/mL (≈ 11.7 µM) | 12.5 µg/mL (≈ 23.4 µM) | 30 mm | 6.25 µg/mL (≈ 11.7 µM) | 6.25 µg/mL (≈ 11.7 µM) | 6.25 µg/mL (≈ 11.7 µM) | 12.5 µg/mL (≈ 23.4 µM) | 12.5 µg/mL (≈ 23.4 µM) | 27 mm | 25 µg/mL (≈ 46.7 µM) | 6.25 µg/mL (≈ 11.7 µM) | 6.25 µg/mL (≈ 11.7 µM) | inhibition zone (IZ) [2]: 21 mm; inhibition zone (IZ) (Candida albicans [8]): 29 mm; inhibition zone (IZ) (Staphylococcus aureus [21]): 20 mm; inhibition zone (IZ) (Klebsiella pneumoniae [23]): 17 mm
6 | Fc1cc(-c2cc(-c3nnc(COc4ccccc4Cl)o3)c3ccccc3n2)c(Cl)cc1Cl | 20 mm | 12 mm | 12.5 µg/mL (≈ 25 µM) | > 100 µg/mL | 25 µg/mL (≈ 49.9 µM) | 50 µg/mL (≈ 99.9 µM) | 25 µg/mL (≈ 49.9 µM) | 12.5 µg/mL (≈ 25 µM) | > 100 µg/mL | 100 µg/mL (≈ 200 µM) | 22 mm | > 100 µg/mL | > 100 µg/mL | 25 µg/mL (≈ 49.9 µM) | 50 µg/mL (≈ 99.9 µM) | > 100 µg/mL |  | > 100 µg/mL | 6.25 µg/mL (≈ 12.5 µM) | 6.25 µg/mL (≈ 12.5 µM) | Activity [2]: >100 µg/mL; inhibition zone (IZ) (Candida albicans [8]): 20 mm; Activity (Aspergillus fumigatus [19]): >100 µg/mL; Activity (Staphylococcus aureus [21]): >100 µg/mL; Activity (Klebsiella pneumoniae [23]): >100 µg/mL
7 | O=C(O)c1cn(C2CC2)c2cc(N3CCNCC3)c(F)cc2c1=O [CIPROFLOXACIN] | 27 mm |  |  |  |  | 12.5 µg/mL (≈ 37.7 µM) | 12.5 µg/mL (≈ 37.7 µM) |  | 12.5 µg/mL (≈ 37.7 µM) | 12.5 µg/mL (≈ 37.7 µM) | 32 mm |  |  |  | 12.5 µg/mL (≈ 37.7 µM) |  |  |  |  |  | inhibition zone (IZ) (Staphylococcus aureus [21]): 22 mm; inhibition zone (IZ) (Klebsiella pneumoniae [23]): 19 mm
8 | COC1=CC(=O)C[C@@H](C)[C@]12Oc1c(Cl)c(OC)cc(OC)c1C2=O [GRISEOFULVIN] |  | 20 mm | 6.25 µg/mL (≈ 17.7 µM) |  | 12.5 µg/mL (≈ 35.4 µM) |  |  | 12.5 µg/mL (≈ 35.4 µM) |  |  |  | 6.25 µg/mL (≈ 17.7 µM) | 6.25 µg/mL (≈ 17.7 µM) |  |  | 12.5 µg/mL (≈ 35.4 µM) | 27 mm | 12.5 µg/mL (≈ 35.4 µM) | 6.25 µg/mL (≈ 17.7 µM) |  | inhibition zone (IZ) [2]: 24 mm; inhibition zone (IZ) (Candida albicans [8]): 30 mm
